Reference: ChEMBL document CHEMBL4196174, “Discovery of Indole Derivatives as Novel and Potent Dengue Virus Inhibitors” (J Med Chem, 2018)
In brackets after ≈: the same amount, converted by molar mass.

How the values were obtained:
dengue virus type 2 [1] = assay: Antiviral activity against Dengue virus 2 Rega infected in African green monkey Vero cells assessed as reduction in viral yield after 4 days by qRT-PCR analysis; assay type: functional, organism-based; details: Dengue virus, Rega, Vero, 96 h
How it was run: (§1)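 Virus yield reduction in Vero cells (seeded 5×10^4/well). Next day infected with DENV (MOI 0.01) in assay medium (MEM, 2% FBS, 0.075% bicarbonate, 2 mM L-glutamine). After 1 h, input virus was removed and cells rinsed 3 times. Medium with 3- or 5-fold compound serial dilutions was then added. Incubation was 4 days (DENV-2, DENV-4) or 7 days (DENV-1, DENV-3). Supernatant viral RNA was measured by RT-qPCR, and EC50 obtained by logarithmic interpolation.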

[2] = Cytotoxicity against African green monkey Vero cells assessed as cell growth inhibition after 4 days by MTS/PMS method; assay type: cell-based; details: chlorocebus sabaeus, Vero cells
How it was run: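 Cytotoxicity run as in the yield assay, but without virus. Vero cells (5×10^4/well) were exposed to 3- or 5-fold serial dilutions in MEM with 2% FBS. Viability was read by the MTS/PMS colorimetric method. CC50 was derived by logarithmic interpolation.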

[3] = Solubility of the compound in DMSO solution at pH 7.4; assay type: physicochemical; details: read-out: solubility
How it was run: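 Solubility measured at pH 7.4, starting from a DMSO solution.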

[4] = Half life in human liver microsomes; assay type: ADME, microsome
dengue virus type 1 = assay: Antiviral activity against Dengue virus 1 Djibouti D1/H/IMTSSA/98/606 infected in African green monkey Vero cells assessed as reduction in viral yield after 7 days by qRT-PCR analysis; assay type: functional, organism-based; details: Djibouti D1/H/IMTSSA/98/606, Vero, 168 h; how it was run: as §1
dengue virus type 3 = assay: Antiviral activity against Dengue virus 3 H87 infected in African green monkey Vero cells assessed as reduction in viral yield after 7 days by qRT-PCR analysis; assay type: functional, organism-based; details: 168 h; how it was run: as §1
dengue virus type 4 = assay: Antiviral activity against Dengue virus 4 DAKHD34460 infected in African green monkey Vero cells assessed as reduction in viral yield after 4 days by qRT-PCR analysis; assay type: functional, organism-based; details: 96 h; how it was run: as §1
Salmonella typhimurium [5] = assay: Mutagenicity in Salmonella typhimurium in presence of human liver S9 fraction by Ames test; assay type: toxicity, organism-based; details: salmonella enterica subsp. enterica serovar typhimurium
Salmonella typhimurium [6] = assay: Mutagenicity in Salmonella typhimurium in absence of human liver S9 fraction by Ames test; assay type: toxicity, organism-based; details: salmonella enterica subsp. enterica serovar typhimurium
[7] = Selectivity index, ratio of CC50 for African green monkey Vero cells to EC50 for Dengue virus 2 Rega; assay type: toxicity; details: read-out: Ratio CC50/EC50
dengue virus type 2 [8] = assay: Antiviral activity against Dengue virus 2 Rega infected in African green monkey Vero cells assessed as log10 reduction of viral RNA replication at nontoxic dose after 4 days by qRT-PCR analysis relative to control; assay type: functional

Row | Structure (SMILES) | EC50 (dengue virus type 2 [1]) | CC50 at 96 h [2] | solubility [3] | half-life [4] | EC50 (dengue virus type 1) | EC50 (dengue virus type 3) | EC50 (dengue virus type 4) | Activity (Salmonella typhimurium [5]) | Activity (Salmonella typhimurium [6]) | selectivity ratio [7] | FC (dengue virus type 2 [8])
1 | COc1cc(NC(C(=O)c2c[nH]c3ccc(CCCO)cc23)c2ccccc2)cc(OC)c1 (stereo not drawn) | 0.096 µM | 56 µM | 23 µM (≈ 10.2 µg/mL) | 38 min | – | – | – | – | – | – | –
2 | COc1ccc(NC(C(=O)c2c[nH]c3ccccc23)c2ccccc2)cc1OC (stereo not drawn) | 0.078 µM | 29 µM | – | – | 1.6 µM | 29.4 µM | 4.5 µM | Non-Toxic | Non-Toxic | 380 | 3.8
